Experiments:
[1] = system: Mus musculus; test: Anticonvulsant activity in Swiss mouse assessed as protection against seizures at 100 mg/kg, ip dosed 0.25 hrs before pentylenetetrazole challenge by subcutaneous pentylenetetrazole seizure test; type: functional
Procedure, shortened: (§1)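 Mice were dosed i.p. at a fixed 300 or 100 mg/kg (6 Hz: 100 mg/kg only). Protection was then scored against MES, sc PTZ or 6 Hz seizures at pretreatment times of 0.25, 0.5, 1 and 2 h. Groups were four mice, scored as number protected / number tested. This also gives the time course and time of peak effect.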

[2] = species on record: Rattus norvegicus; test: Inhibition of [3H]BTX binding to sodium channel site 2 in rat cerebral cortex synaptosomes at 1 uM incubated for 60 mins by scintillation counting based radioligand displacement assay; type: subcellular
Procedure, shortened: (§2)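 Synaptoneurosomal preparations from rat cerebral cortex were used. The read-out was inhibition of specific [3H]BTX binding to the voltage-sensitive sodium channel (site 2), expressed as % inhibition of control specific binding. Compounds were tested at 1, 10, 100 and 500 μM. Inhibition above 50% was taken as significant.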

[3] = system: Mus musculus; test: Anticonvulsant activity in Swiss mouse model of 6 Hz psychomotor seizure mode assessed as protection against seizures at 100 mg/kg, ip dosed 1 hr before 6 Hz electrical stimulation by 6 Hz test; type: functional; procedure, shortened: as §1
[4] = species on record: Rattus norvegicus; test: Inhibition of [3H]BTX binding to sodium channel site 2 in rat cerebral cortex synaptosomes at 10 uM incubated for 60 mins by scintillation counting based radioligand displacement assay; type: subcellular; procedure, shortened: as §2
[5] = Protective index, ratio of neurotoxic TD50 in Swiss mouse by Chimney test to anticonvulsant ED50 in Swiss mouse measured at 1 hr of time to peak effect by 6 Hz test by 6 Hz psychomotor seizure test; type: toxicity; conditions: in vivo, read-out: Ratio TD50/ED50
Procedure, shortened: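 Neurotoxicity (TD50) estimated in mice i.p. by chimney test for motor coordination impairment; protective index calculated as TD50/ED50 for each seizure model.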

[6] = system: Mus musculus; test: Anticonvulsant activity in Swiss mouse assessed as protection against seizures at 300 mg/kg, ip dosed 2 hrs before initiation of maximal electroconvulsions by maximal electroshock test; type: functional; procedure, shortened: as §1
[7] = system: Liver microsome; test: Drug metabolism in human liver microsomes assessed as metabolite M2 formation at 50 uM in presence of NADPH regeneration system pre-incubated at 37 degC for 5 min and measured 2 hrs after post NADPH system addition by UPLC and LC-MS/MS method; type: ADME
Procedure, shortened: (§3)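 The compound was incubated 2 h with human liver microsomes. Metabolites were detected by full-scan chromatogram and identified by LC/MS from their [M+H]+ molecular masses.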

[8] = biological target: CYP3A4 (Homo sapiens, UniProt P08684); test: Inhibition of human recombinant CYP3A4 assessed as remaining enzyme activity by measuring conversion of luciferin-PPXE into D-luciferin at 25 uM by luminescence CYP3A4 P450-Glo assay relative to untreated control; type: ADME; conditions: recombinant CYP3A4, probe luciferin-PPXE, read-out: Activity
[9] = species on record: Mus musculus; test: Protective index, ratio of neurotoxic TD50 in Swiss mouse by Chimney test to anticonvulsant ED50 in Swiss mouse measured at 0.5 hrs of time to peak effect by 6 Hz test by 6 Hz psychomotor seizure test; type: functional
Procedure, shortened: (§4)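 Protective index was calculated as TD50 (chimney test, mouse, i.p.) divided by ED50 from the matching MES, sc PTZ or 6 Hz test, both taken at the time of peak effect.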

[10] = system: Liver microsome; test: Drug metabolism in human liver microsomes assessed as metabolite M1 formation at 50 uM in presence of NADPH regeneration system pre-incubated at 37 degC for 5 min and measured 2 hrs after post NADPH system addition by UPLC and LC-MS/MS method; type: ADME; procedure, shortened: as §3
[11] = system: Mus musculus; test: Anticonvulsant activity in Swiss mouse assessed as protection against seizures at 100 mg/kg, ip dosed 2 hrs before initiation of maximal electroconvulsions by maximal electroshock test; type: functional; procedure, shortened: as §1
[12] = Toxicity against HEK293 cells assessed as reduction in cell viability after 48 hrs by EZ4U label based assay; conditions: human
Procedure, shortened: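 HEK-293 human embryonic kidney cells were incubated with compound for 48 h and viability was then measured. Doxorubicin served as standard.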

[13] = system: Mus musculus; test: Anticonvulsant activity in Swiss mouse model of 6 Hz psychomotor seizure mode assessed as protection against seizures at 100 mg/kg, ip dosed 0.25 hrs before 6 Hz electrical stimulation by 6 Hz test; type: functional; procedure, shortened: as §1
[14] = species on record: Mus musculus; test: Protective index, ratio of neurotoxic TD50 in Swiss mouse by Chimney test to anticonvulsant ED50 in Swiss mouse measured at 1 hr of time to peak effect by maximal electroshock test; procedure, shortened: as §4
[15] = system: Mus musculus; test: Anticonvulsant activity in Swiss mouse assessed as protection against seizures at 300 mg/kg, ip dosed 0.5 hrs before pentylenetetrazole challenge by subcutaneous pentylenetetrazole seizure test; type: functional; procedure, shortened: as §1
[16] = system: Liver microsome; test: Drug metabolism in human liver microsomes assessed as metabolite M3 formation at 50 uM in presence of NADPH regeneration system pre-incubated at 37 degC for 5 min and measured 2 hrs after post NADPH system addition by UPLC and LC-MS/MS method; type: ADME; procedure, shortened: as §3
[17] = system: Mus musculus; test: Anticonvulsant activity in Swiss mouse assessed as protection against seizures at 100 mg/kg, ip dosed 1 hr before pentylenetetrazole challenge by subcutaneous pentylenetetrazole seizure test; type: functional; procedure, shortened: as §1
[18] = species on record: Rattus norvegicus; test: Inhibition of [3H]BTX binding to sodium channel site 2 in rat cerebral cortex synaptosomes at 100 uM incubated for 60 mins by scintillation counting based radioligand displacement assay; type: subcellular; procedure, shortened: as §2
[19] = system: Mus musculus; test: Anticonvulsant activity in Swiss mouse assessed as protection against seizures at 300 mg/kg, ip dosed 1 hr before initiation of maximal electroconvulsions by maximal electroshock test; type: functional; procedure, shortened: as §1
[20] = system: Mus musculus; test: Anticonvulsant activity in ip dosed Swiss mouse assessed as protection against seizures measured at 1 hr of time to peak effect by maximal electroshock test; type: functional
[21] = system: Mus musculus; test: Anticonvulsant activity in Swiss mouse assessed as protection against seizures at 100 mg/kg, ip dosed 0.5 hrs before pentylenetetrazole challenge by subcutaneous pentylenetetrazole seizure test; type: functional; procedure, shortened: as §1
[22] = system: Mus musculus; test: Anticonvulsant activity in Swiss mouse model of 6 Hz psychomotor seizure mode assessed as protection against seizures at 100 mg/kg, ip dosed 0.5 hrs before 6 Hz electrical stimulation by 6 Hz test; type: functional; procedure, shortened: as §1
[23] = system: Mus musculus; test: Protective index, ratio of neurotoxic TD50 in Swiss mouse by Chimney test to anticonvulsant ED50 in Swiss mouse measured at 1 hr of time to peak effect by subcutaneous pentylenetetrazole seizure test; type: functional; procedure, shortened: as §4
[24] = system: Mus musculus; test: Anticonvulsant activity in Swiss mouse assessed as protection against seizures at 100 mg/kg, ip dosed 0.25 hrs before initiation of maximal electroconvulsions by maximal electroshock test; type: functional; procedure, shortened: as §1
[25] = system: Mus musculus; test: Anticonvulsant activity in ip dosed Swiss mouse assessed as protection against seizures measured at 0.5 hrs of time to peak effect by subcutaneous pentylenetetrazole seizure test; type: functional
Procedure, shortened: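 Median effective doses (ED50, mg/kg) were determined i.p. in mice at the time of peak effect in the MES, sc PTZ or 6 Hz tests. Only compounds giving at least 50% protection at 100 mg/kg in that test were taken forward.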

[26] = system: Mus musculus; test: Protective index, ratio of neurotoxic TD50 in Swiss mouse by Chimney test to anticonvulsant ED50 in Swiss mouse measured at 0.5 hrs of time to peak effect by subcutaneous pentylenetetrazole seizure test; type: functional; procedure, shortened: as §4
[27] = system: Mus musculus; test: Anticonvulsant activity in Swiss mouse assessed as protection against seizures at 300 mg/kg, ip dosed 2 hrs before pentylenetetrazole challenge by subcutaneous pentylenetetrazole seizure test; type: functional; procedure, shortened: as §1

CYP3A4, sequence (P08684 whole entry): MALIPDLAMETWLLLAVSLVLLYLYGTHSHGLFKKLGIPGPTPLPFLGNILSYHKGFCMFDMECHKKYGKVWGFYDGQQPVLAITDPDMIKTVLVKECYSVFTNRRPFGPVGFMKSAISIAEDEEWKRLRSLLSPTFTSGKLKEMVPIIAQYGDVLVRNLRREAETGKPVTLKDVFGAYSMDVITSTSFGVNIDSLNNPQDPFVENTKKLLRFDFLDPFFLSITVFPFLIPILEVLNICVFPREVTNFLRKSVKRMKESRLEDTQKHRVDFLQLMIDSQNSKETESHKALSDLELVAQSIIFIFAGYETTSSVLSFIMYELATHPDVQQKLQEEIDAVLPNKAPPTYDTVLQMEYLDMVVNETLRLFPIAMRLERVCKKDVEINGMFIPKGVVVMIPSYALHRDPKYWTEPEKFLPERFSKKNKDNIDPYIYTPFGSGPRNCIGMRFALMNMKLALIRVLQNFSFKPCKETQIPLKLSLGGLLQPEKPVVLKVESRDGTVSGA

Question: For `CC(C(=O)N1CCN(c2cccc(C(F)(F)F)c2)CC1)N1C(=O)CCC1=O` (racemic), which Activity [1] is on record?
Answer: 50%

Question: And the inhibition [2]?
Answer: 3.5%

Question: What about the Activity [3] of the same compound?
Answer: 100%

Question: What about the inhibition [4] of the same compound?
Answer: 12.2%

Question: What about the selectivity ratio at 1 h [5] of the same compound?
Answer: 23.5

Question: What about the Activity [6] of the same compound?
Answer: 100%

Question: And the Drug metabolism [7]?
Answer: metabolite_detected

Question: And the activity at 25 µM [8]?
Answer: 68.4%

Question: What about the “Ratio TD50/ED50” value [9] of the same compound?
Answer: >71.43

Question: And the Drug metabolism [10]?
Answer: metabolite_detected

Question: And the Activity [11]?
Answer: 0%

Question: And the IC50 at 48 h [12]?
Answer: 50.7 µM

Question: And the Activity [13]?
Answer: 75%

Question: What about the “Ratio TD50/ED50” value [14] of the same compound?
Answer: 9.68

Question: What about the Activity [15] of the same compound?
Answer: 100%

Question: What about the Drug metabolism [16] of the same compound?
Answer: metabolite_detected

Question: What about the Activity [17] of the same compound?
Answer: 75%

Question: What about the inhibition [18] of the same compound?
Answer: 37.4%

Question: And the Activity [19]?
Answer: 100%

Question: What about the ED50 [20] of the same compound?
Answer: 85.1 mg/kg

Question: What about the Activity [21] of the same compound?
Answer: 100%

Question: And the Activity [22]?
Answer: 100%

Question: And the “Ratio TD50/ED50” value [23]?
Answer: 9.28

Question: What about the Activity [24] of the same compound?
Answer: 50%

Question: And the ED50 [25]?
Answer: 59.9 mg/kg

Question: What about the “Ratio TD50/ED50” value [26] of the same compound?
Answer: >25.04

Question: What about the Activity [27] of the same compound?
Answer: 100%

Source: ChEMBL document CHEMBL3580554, “Design, synthesis, and anticonvulsant activity of new hybrid compounds derived from 2-(2,5-dioxopyrrolidin-1-yl)propanamides and 2-(2,5-dioxopyrrolidin-1-yl)butanamides” (J Med Chem, 2015)
